Experimental data from article PMC11187553 (RSC Medicinal Chemistry, 2024).
“Also recorded” adds a separate entry of the source.

How the values were obtained:
[1] = system: SH-SY5Y cells; assay: Cytotoxic effects in SH-SY5Y cells; assay type: cell-based, human; details: for cytotoxicity (in words): 0.1-100 μM, 24, 48 or 72 h
[2] = system: histones H2/H3 lysine acetylation; assay: Western blot of lysine acetylation of histones H2/H3 in SH-SY5Y cells; assay type: cell-based, human; details: 5 μM, 6 h
Outline: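 SH-SY5Y cells were seeded at 20 × 10^4 cells/cm2 and grown 48 h, then given 5 μM test compound or vehicle for 6 h. Cells were washed in 10 mM sodium butyrate/PBS, nuclei isolated, and histones acid-extracted (0.4 N H2SO4, 4 °C, 1 h) and precipitated in acetone. Samples ran on 15% gels and were blotted to nitrocellulose with anti-acetyl-lysine antibody. Densitometry was normalised to H1.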

[3] = system: reactive oxygen species (ROS) in SH-SY5Y cells; assay: ROS determination with DCFDA probe in SH-SY5Y cells; assay type: cell-based, human; details: for protective effect against TBH-induced oxidative stress: 2 μM 24 h pre-treatment, 100 μM tert-butyl hydroperoxide 30 min; for effect on endogenous ROS (oxidative stress) vs control: 2 μM, 24 h, DCFDA
Outline: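 SH-SY5Y cells (1 × 10^4/well) were left 24 h to adhere, then given vehicle or 2 μM test compound for 24 h. After washing, cells were loaded with 10 μM DCFDA in DMEM for 30 min. Oxidative stress was then induced with 100 μM tert-butyl hydroperoxide in PBS for 30 min. Fluorescence (485/535 nm) was normalised to Lowry protein; experiments were done in triplicate.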

[4] = system: SH-SY5Y cells; assay: Analysis of cell cycle in SH-SY5Y cells; assay type: cell-based, human; details: 72 h
Outline: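 SH-SY5Y cells were grown in DMEM with 10% FBS and antibiotics at 37 °C in 5% CO2. After 72 h with test compound, cells were collected, fixed in 70% ice-cold ethanol and stained with a propidium iodide cell-cycle reagent for 30 min in the dark at room temperature. Cell-cycle distribution was read by flow cytometry.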

[5] = system: SH-SY5Y cells; assay: SH-SY5Y viability after NAC pre-treatment and compound 6; assay type: cell-based, human; details: NAC 2 mM 1 h, then compound 10 μM 24 h
[6] = system: SH-SY5Y cells; assay: SH-SY5Y viability after sulforaphane; assay type: cell-based, human; details: data not shown
[7] = target: T1, HDAC6 (Homo sapiens, UniProt Q9UBN7); assay: HDAC inhibition in vitro assay; assay type: biochemical; details: from IC50 values of Table 2
T1 sequence (Q9UBN7 1-1215): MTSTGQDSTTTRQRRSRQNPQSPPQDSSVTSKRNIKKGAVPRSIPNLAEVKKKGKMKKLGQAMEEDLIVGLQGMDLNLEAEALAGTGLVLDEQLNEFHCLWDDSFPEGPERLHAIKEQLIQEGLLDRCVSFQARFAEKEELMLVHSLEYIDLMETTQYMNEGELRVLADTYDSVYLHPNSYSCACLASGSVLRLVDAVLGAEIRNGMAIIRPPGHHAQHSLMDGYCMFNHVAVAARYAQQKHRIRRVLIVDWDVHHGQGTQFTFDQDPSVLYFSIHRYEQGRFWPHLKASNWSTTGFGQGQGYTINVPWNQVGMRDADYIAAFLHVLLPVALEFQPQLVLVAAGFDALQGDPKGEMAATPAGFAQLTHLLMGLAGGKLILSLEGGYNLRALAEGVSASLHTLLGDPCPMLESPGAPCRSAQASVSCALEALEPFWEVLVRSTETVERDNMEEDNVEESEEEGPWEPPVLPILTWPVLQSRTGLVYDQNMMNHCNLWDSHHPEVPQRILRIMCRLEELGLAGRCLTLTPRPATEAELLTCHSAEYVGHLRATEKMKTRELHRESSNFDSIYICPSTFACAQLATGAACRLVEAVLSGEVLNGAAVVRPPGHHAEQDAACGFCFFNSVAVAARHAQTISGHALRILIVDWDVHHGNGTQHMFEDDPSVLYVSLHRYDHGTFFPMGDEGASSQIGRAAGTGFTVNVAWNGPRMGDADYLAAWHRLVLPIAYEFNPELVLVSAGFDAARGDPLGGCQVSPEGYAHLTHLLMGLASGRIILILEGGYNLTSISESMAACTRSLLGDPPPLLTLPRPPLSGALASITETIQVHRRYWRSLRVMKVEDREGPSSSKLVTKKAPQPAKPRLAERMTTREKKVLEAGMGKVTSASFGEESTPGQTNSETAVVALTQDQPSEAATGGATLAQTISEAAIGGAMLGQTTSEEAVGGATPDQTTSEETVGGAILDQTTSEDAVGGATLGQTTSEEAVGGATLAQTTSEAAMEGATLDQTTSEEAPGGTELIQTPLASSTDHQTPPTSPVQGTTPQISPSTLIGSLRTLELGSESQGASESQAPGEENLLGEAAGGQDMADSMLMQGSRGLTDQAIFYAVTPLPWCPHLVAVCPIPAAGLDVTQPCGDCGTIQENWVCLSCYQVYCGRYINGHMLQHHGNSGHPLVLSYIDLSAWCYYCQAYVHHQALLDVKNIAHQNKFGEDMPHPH

[8] = system: SH-SY5Y cells; assay: Protection of SH-SY5Y cells from H2O2 cytotoxicity; assay type: cell-based, human; details: pre-treatment at all concentrations (1-50 μM), 24 h
[9] = system: HepG2 cells; assay: Cytotoxicity in human hepatoma cell line HepG2; assay type: cell-based; details: 24 h incubation at 1-100 μM, MTT
Outline: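 HepG2 cells were grown in MEM with 10% FBS, penicillin and streptomycin, then seeded at 1.5 × 10^4 cells/well. After 24 h they received test compound ([…]) in complete medium or vehicle for 24 h. MTT (0.2 mg mL−1 in PBS) was added for 2 h at 37 °C, formazan was dissolved in DMSO, and A570 was read. Results are % live cells versus vehicle, mean ± SD, n = 4.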

[10] = system: neural progenitor cells (neurospheres); assay: Neurospheres proliferation; assay type: cell-based, Mus musculus; details: 7 DIV
Outline: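 NPCs from the subventricular zone of 8-month-old male C57BL/6N mice were Accutase-dissociated and plated as single cells (5 × 10^3/well) in suspension. Medium was DMEM-F12 with glutamine, insulin, 20 ng ml−1 EGF, 20 ng ml−1 FGF2, N2 and B27. Test compound (2.5–50 μM) or DMSO was present for 7 DIV. Brightfield live-cell images were taken daily; only aggregates over 400 μm2 were analysed.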

[11] = system: neural progenitor cells (neurospheres); assay: Neurospheres differentiation analysis; assay type: cell-based, Mus musculus; details: 2.5 and 5 μM, 7 DIV
Outline: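 Neurospheres came from subventricular-zone NPCs of 8-month-old male C57BL/6N mice. Thirty spheres were plated on Matrigel-coated coverslips in complete DMEM F-12 with test compound or DMSO for 7 DIV. Cells were fixed in 4% PFA, permeabilised with Triton, blocked in goat serum, and stained overnight at 4 °C for DCX, GFAP, Olig2 and Nestin. Confocal z-stacks gave marker intensity/DAPI intensity; mean ± SD of 3 fields per condition.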

With `O=C(CS)NCCCCNC1=CC(=O)c2ccccc2C1=O` [Compound 7, N-(4-((1,4-Dioxo-1,4-dihydronaphthalen-2-yl)amino)butyl)-2-mercaptoacetamide] the “cytotoxicity (in words)” value [1] was “lowest cytotoxicity”.
Compound `CC1=C(NCCCCCC(=O)NO)C(=O)c2ccccc2C1=O` [Compound 2, N-Hydroxy-6-((3-methyl-1,4-dioxo-1,4-dihydronaphthalen-2-yl)amino)hexanamide] has an IC50 ([1]; Homo sapiens, 24 h, read-out: IC50 (μM) ± SEM 24 h) greater than 100 µM.
With `CC1=C(NCc2ccc(C(=O)Nc3ccccc3N)cc2)C(=O)c2ccccc2C1=O` [Compound 6, N-(2-Aminophenyl)-4-(((3-methyl-1,4-dioxo-1,4-dihydronaphthalen-2-yl)amino)methyl)benzamide] the “acetylation of histone H2/H3 lysines” value [2] was “massive hyperacetylation”, the “protective effect against TBH-induced oxidative stress” value [3] was “did not show any protective effect” and the “effect on endogenous ROS (oxidative stress) vs control” value [3] was “significant induction of oxidative stress”. The “cell-cycle block in G0/G1, S or G2/M (cytostatic effect)” value [4] was “no cell-cycle block”, the “mitigation of cytotoxic effect by NAC pre-treatment” value [5] was “not mitigated” and the “change of toxic activity in cells pretreated with sulforaphane” value ([6]; SFN pre-treatment) was “did not observe any change in the toxic activity”.
With `Nc1ccccc1NC(=O)c1ccc(CNC2=CC(=O)c3ccccc3C2=O)cc1` [Compound 5, N-(2-Aminophenyl)-4-(((1,4-dioxo-1,4-dihydronaphthalen-2-yl)amino)methyl)benzamide] the “cytotoxicity (in words)” value [1] was “comparable to that of vorinostat”.
For `CC1=C(NCCCCNC(=O)CS)C(=O)c2ccccc2C1=O` [Compound 8, 2-Mercapto-N-(4-((3-methyl-1,4-dioxo-1,4-dihydronaphthalen-2-yl)amino)butyl)acetamide], the “cytotoxicity (in words)” value [1] was “nontoxic up to the concentration of 100 μM; also recorded: lowest cytotoxicity”, the “selectivity between HDAC2 and HDAC6 isoforms” value [7] was “no selectivity” and the “protective effect against TBH-induced oxidative stress” value [3] was “did not show any protective effect”. For the same compound, the “effect on endogenous ROS (oxidative stress) vs control” value [3] was “only a tendency to increase ROS production”, the “rescue of SH-SY5Y cell viability from H2O2” value [8] was “did not rescue” and the “toxicity in HepG2 cells (in words)” value [9] was “no significant toxicity up to 10 μM”. The “neurospheres number per well vs DMSO control” value ([10]; 2.5 and 5 μM) was “significantly increased”, the “neurospheres size vs DMSO control” value ([10]; 2.5 and 5 μM) was “without affecting” and the toxicity to neurospheres ([10]; higher concentrations 25, 50 μM) was “toxic”. The “DCX+ cells (immature neurons marker) vs DMSO control” value [11] was “significantly increased”, the “GFAP expression (astrocytes marker) vs DMSO control” value [11] was “without affecting” and the “Nestin+ cells (NPCs marker) vs DMSO control” value [11] was “decreased”. The “Olig2 expression (OPCs marker) vs DMSO control” value [11] was “without affecting” and the “protective activity in H2O2-stressed cells after sulforaphane treatment” value ([6]; SFN (NQO1 inducer)) was “no increase in the protective activity”.
